Laboratory results published in ChEMBL document CHEMBL4033657, “N-Aryl-N'-ethyleneaminothioureas effectively inhibit acetylcholinesterase 1 from disease-transmitting mosquitoes” (Eur J Med Chem, 2017).

Tests used:
[1] = (§1) Inhibition of recombinant full length Aedes aegypti AChE1 expressed in baculovirus-infected Sf9 insect cells using acetylthiocholine iodide as substrate measured over 60 secs by Ellman's method
Procedure, shortened: (§2)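 Secreted, non-purified recombinant enzyme in growth medium, tested as enzyme source. Ellman assay at 30 °C in 0.1 M phosphate buffer pH 7.4 with 0.2 mM DTNB and 1 mM acetylthiocholine iodide; A412 followed over 60 s. Compound (100 mM DMSO stock) tested at eight concentrations, maximum 1 mM. Activity set relative to eight uninhibited controls per plate; IC50 from three-parameter variable-slope fit; 2-3 independent replicates.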

Aedes aegypti [2] = test: as §1; procedure, shortened: as §2
[3] = biological target: Acetylcholinesterase (Anopheles gambiae) (UniProt Q869C3); test: Inhibition of recombinant full length Anopheles gambiae AChE1 expressed in baculovirus-infected Sf9 insect cells at 1 mM using acetylthiocholine iodide as substrate measured over 60 secs by Ellman's method; procedure, shortened: as §2
[4] = Selectivity ratio of IC50 for recombinant human AChE expressed in HEK293F cells to IC50 for recombinant full length Anopheles gambiae AChE1 expressed in baculovirus-infected Sf9 insect cells
Procedure, shortened: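 Ratio of the hAChE IC50 divided by the higher of the AgAChE1 or AaAChE1 IC50. Each IC50 came from an Ellman assay (1 mM acetylthiocholine, 0.2 mM DTNB, pH 7.4, 30 °C) with eight concentrations up to 1 mM, using 2-3 replicates.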

Aedes aegypti [5] = test: Inhibition of recombinant full length Aedes aegypti AChE1 expressed in baculovirus-infected Sf9 insect cells at 1 mM using acetylthiocholine iodide as substrate measured over 60 secs by Ellman's method; procedure, shortened: as §2
[6] = biological target: Acetylcholinesterase (Anopheles gambiae) (UniProt Q869C3); test: (§3) Inhibition of recombinant full length Anopheles gambiae AChE1 expressed in baculovirus-infected Sf9 insect cells using acetylthiocholine iodide as substrate measured over 60 secs by Ellman's method
Acetylcholinesterase [7] = biological target: T1, Acetylcholinesterase (Anopheles gambiae, UniProt Q869C3); test: as §3
Acetylcholinesterase [8] = biological target: Acetylcholinesterase (Anopheles gambiae, UniProt Q869C3, G122S); test: Inhibition of recombinant full length Anopheles gambiae AChE1 G122S mutant expressed in baculovirus-infected Sf9 insect cells using acetylthiocholine iodide as substrate measured over 60 secs by Ellman's method
Acetylcholinesterase [9] = biological target: Acetylcholinesterase (Homo sapiens, UniProt P22303); test: Inhibition of recombinant human AChE expressed in HEK293F cells using acetylthiocholine iodide as substrate measured over 60 secs by Ellman's method; set-up: species or system HEK293
Anopheles gambiae [10] = test: Insecticidal activity against 3rd instar larvae of Anopheles gambiae Kisumu assessed as mortality at 50 uM administered via de-chlorinated tap water after 24 hrs; assay type: functional
Procedure, shortened: (§4)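 Kenyan strains were reared at 27-28 °C, about 80% humidity, 12/12 h light. Per compound and concentration, 25 third-instar larvae were placed in 100 ml de-chlorinated water containing the compound and kept under insectary conditions. The negative control was plain water; the positive control was propoxur at 25 µM. Mortality was scored at 24 h; 75 treated and 50 control larvae in total.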

Anopheles gambiae [11] = test: Insecticidal activity against 3rd instar larvae of Anopheles gambiae Kisumu assessed as mortality at 500 uM administered via de-chlorinated tap water after 24 hrs; assay type: functional; procedure, shortened: as §4
Anopheles gambiae [12] = test: Insecticidal activity against five days old adult Anopheles gambiae Kisumu assessed as mortality at 10 mM applied topically on upper part of pronotum after 48 hrs (reference value: 14 to 22%); assay type: functional; settings: topical
Anopheles gambiae [13] = test: Insecticidal activity against five days old adult Anopheles gambiae Kisumu assessed as mortality at 100 mM applied topically on upper part of pronotum after 48 hrs (reference value: 15 to 24%); assay type: functional; settings: topical
Anopheles gambiae [14] = test: Insecticidal activity against five days old adult Anopheles gambiae Kisumu assessed as mortality at 10 mM applied topically on upper part of pronotum after 24 hrs (reference value: 8 to 16%); assay type: functional; settings: topical
Aedes aegypti [15] = test: Insecticidal activity against 3rd instar larvae of Aedes aegypti Mombasa assessed as mortality at 50 uM administered via de-chlorinated tap water after 48 hrs (reference value: 0 to 4%); assay type: functional
Aedes aegypti [16] = test: Insecticidal activity against five days old adult Aedes aegypti Mombasa assessed as mortality at 0.2 nmol applied topically on upper part of pronotum after 24 hrs; assay type: functional
Aedes aegypti [17] = test: Insecticidal activity against five days old adult Aedes aegypti Mombasa assessed as mortality at 10 mM applied topically on upper part of pronotum after 24 hrs (reference value: 3 to 15%); assay type: functional; settings: topical
Aedes aegypti [18] = test: Insecticidal activity against 3rd instar larvae of Aedes aegypti Mombasa assessed as mortality at 50 uM administered via de-chlorinated tap water after 24 hrs; assay type: functional; procedure, shortened: as §4
Acetylcholinesterase [19] = biological target: T1, Acetylcholinesterase; test: Inhibition of AChE1 in Anopheles gambiae head extract using acetylthiocholine iodide as substrate measured over 60 secs by Ellman's method
Aedes aegypti [20] = test: Insecticidal activity against 3rd instar larvae of Aedes aegypti Mombasa assessed as mortality at 500 uM administered via de-chlorinated tap water after 24 hrs; assay type: functional; procedure, shortened: as §4
Aedes aegypti [21] = test: Insecticidal activity against five days old adult Aedes aegypti Mombasa assessed as mortality at 100 mM applied topically on upper part of pronotum after 24 hrs (reference value: 3%); assay type: functional; settings: topical
Aedes aegypti [22] = test: Insecticidal activity against five days old adult Aedes aegypti Mombasa assessed as mortality at 100 mM applied topically on upper part of pronotum after 48 hrs (reference value: 7 to 8%); assay type: functional; settings: topical
Aedes aegypti [23] = test: Insecticidal activity against five days old adult Aedes aegypti Mombasa assessed as mortality at 2 mM applied topically on upper part of pronotum after 24 hrs (reference value: 2 to 10%); assay type: functional; settings: topical
Aedes aegypti [24] = test: Insecticidal activity against five days old adult Aedes aegypti Mombasa assessed as mortality at 10 nmol applied topically on upper part of pronotum after 24 hrs; assay type: functional
Anopheles gambiae [25] = test: Insecticidal activity against five days old adult Anopheles gambiae Kisumu assessed as mortality at 1 nmol applied topically on upper part of pronotum after 24 hrs; assay type: functional
Anopheles gambiae [26] = test: Insecticidal activity against 3rd instar larvae of Anopheles gambiae Kisumu assessed as mortality at 500 uM administered via de-chlorinated tap water after 48 hrs; assay type: functional
Aedes aegypti [27] = test: Insecticidal activity against five days old adult Aedes aegypti Mombasa assessed as mortality at 1 nmol applied topically on upper part of pronotum after 24 hrs; assay type: functional
Acetylcholinesterase [28] = biological target: T1, Acetylcholinesterase; test: Inhibition of AChE1 in Anopheles gambiae body extract using acetylthiocholine iodide as substrate measured over 60 secs by Ellman's method
Aedes aegypti [29] = test: Insecticidal activity against 3rd instar larvae of Aedes aegypti Mombasa assessed as mortality at 500 uM administered via de-chlorinated tap water after 48 hrs (reference value: 0 to 2%); assay type: functional
Aedes aegypti [30] = test: Insecticidal activity against five days old adult Aedes aegypti Mombasa assessed as mortality at 10 mM applied topically on upper part of pronotum after 48 hrs (reference value: 3 to 15%); assay type: functional; settings: topical
Anopheles gambiae [31] = test: Insecticidal activity against five days old adult Anopheles gambiae Kisumu assessed as mortality at 100 mM applied topically on upper part of pronotum after 24 hrs (reference value: 9 to 10%); assay type: functional; settings: topical
Anopheles gambiae [32] = test: Insecticidal activity against five days old adult Anopheles gambiae Kisumu assessed as mortality at 2 mM applied topically on upper part of pronotum after 24 hrs (reference value: 3 to 17%); assay type: functional; settings: topical
Anopheles gambiae [33] = test: Insecticidal activity against five days old adult Anopheles gambiae Kisumu assessed as mortality at 0.2 nmol applied topically on upper part of pronotum after 24 hrs; assay type: functional
Anopheles gambiae [34] = test: Insecticidal activity against five days old adult Anopheles gambiae Kisumu assessed as mortality at 2 mM applied topically on upper part of pronotum after 48 hrs (reference value: 13 to 38%); assay type: functional; settings: topical
Anopheles gambiae [35] = test: Insecticidal activity against 3rd instar larvae of Anopheles gambiae Kisumu assessed as mortality at 50 uM administered via de-chlorinated tap water after 48 hrs; assay type: functional
Aedes aegypti [36] = test: Insecticidal activity against five days old adult Aedes aegypti Mombasa assessed as mortality at 2 mM applied topically on upper part of pronotum after 48 hrs (reference value: 3 to 12%); assay type: functional; settings: topical
Anopheles gambiae [37] = test: Insecticidal activity against five days old adult Anopheles gambiae Kisumu assessed as mortality at 10 nmol applied topically on upper part of pronotum after 24 hrs; assay type: functional

Row | Compound | IC50 [1] | inhibition (Aedes aegypti [2]) | inhibition [3] | Ratio IC50 [4] | inhibition (Aedes aegypti [5]) | inhibition [6] | IC50 (Acetylcholinesterase [7]) | IC50 (Acetylcholinesterase [8]) | IC50 (Acetylcholinesterase [9]) | mortality at 50 µM (Anopheles gambiae [10]) | mortality at 500 µM (Anopheles gambiae [11]) | mortality at 10000 µM (Anopheles gambiae [12]) | mortality at 100000 µM (Anopheles gambiae [13]) | mortality at 10000 µM (Anopheles gambiae [14]) | mortality at 50 µM (Aedes aegypti [15]) | mortality (Aedes aegypti [16]) | mortality at 10000 µM (Aedes aegypti [17]) | mortality at 50 µM (Aedes aegypti [18]) | mortality at 500 µM (Aedes aegypti [20]) | mortality at 100000 µM (Aedes aegypti [21]) | further results
1 | NS(=O)(=O)c1ccc(NC(=S)NCCN2CCCCC2)cc1 | 5.5 µM | Dose-dependent effect | 70% | 12 | 70% | Dose-dependent effect | 7.8 µM | 33 µM | 90 µM | – | – | – | – | – | – | – | – | – | – | – | –
2 | COc1ccc(NC(S)=NCCN2CCC(C)CC2)cc1 | > 200 µM | – | – | – | – | – | > 200 µM | > 200 µM | > 200 µM | – | – | – | – | – | – | – | – | – | – | – | –
3 | COc1ccc(NC(=S)NCCN(C)C)cc1Cl | 16 µM | – | – | 3 | – | – | 18 µM | 17 µM | 46 µM | – | – | – | – | – | – | – | – | – | – | – | –
4 | COc1ccccc1NC(=S)NCCN(C)C | 6 µM | Dose-dependent effect | 50% | 17 | 50% | Dose-dependent effect | 7.1 µM | 50 µM | 120 µM | 5% | 3% | 20% | 73% | 9% | 7% | 8% | 10% | 7% | 5% | 10% | IC50 (Acetylcholinesterase [19]): 7.1 µM; mortality at 100000 µM (Aedes aegypti [22]): 18%; mortality at 2000 µM (Aedes aegypti [23]): 8%; mortality (Aedes aegypti [24]): 10%; mortality (Anopheles gambiae [25]): 0%; mortality at 500 µM (Anopheles gambiae [26]): 3%; mortality (Aedes aegypti [27]): 10%; IC50 (Acetylcholinesterase [28]): 7.6 µM; mortality at 500 µM (Aedes aegypti [29]): 7%; mortality at 10000 µM (Aedes aegypti [30]): 15%; mortality at 100000 µM (Anopheles gambiae [31]): 61%; mortality at 2000 µM (Anopheles gambiae [32]): 16%; mortality (Anopheles gambiae [33]): 16%; mortality at 2000 µM (Anopheles gambiae [34]): 23%; mortality at 50 µM (Anopheles gambiae [35]): 7%; mortality at 2000 µM (Aedes aegypti [36]): 13%; mortality (Anopheles gambiae [37]): 57%
5 | COc1ccc(NC(=S)NCCN(C)C)cc1 | > 200 µM | – | – | – | – | – | > 200 µM | > 200 µM | > 200 µM | 4% | 3% | 50% | 67% | 43% | 5% | 1% | 12% | 4% | 1% | 12% | mortality at 100000 µM (Aedes aegypti [22]): 17%; mortality at 2000 µM (Aedes aegypti [23]): 11%; mortality (Aedes aegypti [24]): 12%; mortality (Anopheles gambiae [25]): 32%; mortality at 500 µM (Anopheles gambiae [26]): 16%; mortality (Aedes aegypti [27]): 0%; mortality at 500 µM (Aedes aegypti [29]): 3%; mortality at 10000 µM (Aedes aegypti [30]): 21%; mortality at 100000 µM (Anopheles gambiae [31]): 59%; mortality at 2000 µM (Anopheles gambiae [32]): 17%; mortality (Anopheles gambiae [33]): 0%; mortality at 2000 µM (Anopheles gambiae [34]): 36%; mortality at 50 µM (Anopheles gambiae [35]): 5%; mortality at 2000 µM (Aedes aegypti [36]): 11%; mortality (Anopheles gambiae [37]): 55%
